Experiments:
[1] = test system: 403 wild-type (WT) human kinases; test: DiscoverX scanMAX kinome-wide selectivity screen; type: binding; conditions: 403 WT human kinases; for no. kinases with PoC < 10: DiscoverX scanMAX, 1 μM; for S10 (1 μM): Percentage of screened kinases with PoC values < 10 at 1 μM
[2] = biological target: TYK2 (Homo sapiens, UniProt P29597); test: NanoBRET assay follow-up; type: cell-based; conditions: singlicate (n = 1) dose–response
[3] = test system: 16-member kinase panel; test: Eurofins custom enzymatic kinase panel, count of kinases inhibited; type: biochemical; conditions: 16-member Eurofins panel, 1 μM
How it was run: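 Radiometric kinase assays were run with ATP at Km. Each test compound was tested at a single concentration of 1 μM, in duplicate, against each panel kinase, with results as percent of control. The count is the number of kinases at ≤ 10 PoC, i.e. inhibited ≥ 90%.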

[4] = PAMPA permeability; type: in vitro ADME; conditions: PBS pH 7.4, 5 h incubation
How it was run: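 DMSO stocks of test compound were diluted in PBS pH 7.4 and added to the donor side of a precoated PAMPA plate, with PBS pH 7.4 as acceptor, for 5 h. Both compartments were quantified by chemiluminescent nitrogen detection against a calibration curve, with background nitrogen corrected. Effective permeability was calculated from donor and acceptor concentrations, using measured rather than assumed solubility.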

[5] = biological target: MYLK2 (Homo sapiens, UniProt Q9H1R3); test: NanoBRET assay follow-up; type: cell-based
Sequence of MYLK2 (Q9H1R3 whole entry): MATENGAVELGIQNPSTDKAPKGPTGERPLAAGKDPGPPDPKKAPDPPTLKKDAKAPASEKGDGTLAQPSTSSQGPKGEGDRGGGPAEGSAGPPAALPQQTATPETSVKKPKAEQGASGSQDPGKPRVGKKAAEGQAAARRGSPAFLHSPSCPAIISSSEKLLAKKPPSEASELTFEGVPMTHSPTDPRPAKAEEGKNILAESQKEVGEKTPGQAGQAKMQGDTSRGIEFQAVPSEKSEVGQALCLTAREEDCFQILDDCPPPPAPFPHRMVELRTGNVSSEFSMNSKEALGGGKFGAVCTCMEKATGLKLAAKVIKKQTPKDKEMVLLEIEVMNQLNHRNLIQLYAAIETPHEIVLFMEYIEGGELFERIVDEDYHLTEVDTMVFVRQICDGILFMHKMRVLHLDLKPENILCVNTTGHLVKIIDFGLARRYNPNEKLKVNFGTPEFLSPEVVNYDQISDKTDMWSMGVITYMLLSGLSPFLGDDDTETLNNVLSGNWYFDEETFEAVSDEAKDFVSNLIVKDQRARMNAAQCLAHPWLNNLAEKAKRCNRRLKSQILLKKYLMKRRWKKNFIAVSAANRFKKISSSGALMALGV

[6] = biological target: T1, MARK4 (NLuc-MARK4) (Homo sapiens, UniProt Q96L34); test: NanoBRET cellular target engagement assay; type: cell-based; conditions: HEK293, 0.5 μM tracer K-5; n = 1 where no error, SEM n = 2
T1 sequence (Q96L34 1-752): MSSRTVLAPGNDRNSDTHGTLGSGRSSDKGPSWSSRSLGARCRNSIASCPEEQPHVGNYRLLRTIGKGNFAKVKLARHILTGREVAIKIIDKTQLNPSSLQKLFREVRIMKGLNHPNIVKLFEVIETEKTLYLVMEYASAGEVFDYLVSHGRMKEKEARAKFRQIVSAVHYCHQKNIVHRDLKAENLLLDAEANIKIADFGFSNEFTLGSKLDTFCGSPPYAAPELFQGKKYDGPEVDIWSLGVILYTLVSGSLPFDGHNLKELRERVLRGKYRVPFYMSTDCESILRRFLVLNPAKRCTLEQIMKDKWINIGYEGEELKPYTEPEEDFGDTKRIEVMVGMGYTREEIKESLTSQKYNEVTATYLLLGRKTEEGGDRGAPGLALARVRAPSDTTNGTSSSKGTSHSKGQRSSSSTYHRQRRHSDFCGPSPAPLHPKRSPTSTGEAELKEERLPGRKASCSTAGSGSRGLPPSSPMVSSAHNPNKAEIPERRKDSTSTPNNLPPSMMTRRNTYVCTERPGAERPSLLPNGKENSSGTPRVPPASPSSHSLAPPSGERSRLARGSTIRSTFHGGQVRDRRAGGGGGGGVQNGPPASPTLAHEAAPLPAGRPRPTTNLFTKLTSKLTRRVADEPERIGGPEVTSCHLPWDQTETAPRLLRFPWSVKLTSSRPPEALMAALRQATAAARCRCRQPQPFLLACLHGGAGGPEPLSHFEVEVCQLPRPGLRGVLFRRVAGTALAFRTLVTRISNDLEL

[7] = biological target: MARK3 (NLuc-MARK3) (Homo sapiens, UniProt P27448); test: NanoBRET cellular target engagement assay; type: cell-based; conditions: for MARK3 NanoBRET IC50: HEK293, 0.5 μM tracer K-9, n = 1 where no error, SEM n = 2
Sequence of MARK3 (NLuc-MARK3) (P27448 whole entry): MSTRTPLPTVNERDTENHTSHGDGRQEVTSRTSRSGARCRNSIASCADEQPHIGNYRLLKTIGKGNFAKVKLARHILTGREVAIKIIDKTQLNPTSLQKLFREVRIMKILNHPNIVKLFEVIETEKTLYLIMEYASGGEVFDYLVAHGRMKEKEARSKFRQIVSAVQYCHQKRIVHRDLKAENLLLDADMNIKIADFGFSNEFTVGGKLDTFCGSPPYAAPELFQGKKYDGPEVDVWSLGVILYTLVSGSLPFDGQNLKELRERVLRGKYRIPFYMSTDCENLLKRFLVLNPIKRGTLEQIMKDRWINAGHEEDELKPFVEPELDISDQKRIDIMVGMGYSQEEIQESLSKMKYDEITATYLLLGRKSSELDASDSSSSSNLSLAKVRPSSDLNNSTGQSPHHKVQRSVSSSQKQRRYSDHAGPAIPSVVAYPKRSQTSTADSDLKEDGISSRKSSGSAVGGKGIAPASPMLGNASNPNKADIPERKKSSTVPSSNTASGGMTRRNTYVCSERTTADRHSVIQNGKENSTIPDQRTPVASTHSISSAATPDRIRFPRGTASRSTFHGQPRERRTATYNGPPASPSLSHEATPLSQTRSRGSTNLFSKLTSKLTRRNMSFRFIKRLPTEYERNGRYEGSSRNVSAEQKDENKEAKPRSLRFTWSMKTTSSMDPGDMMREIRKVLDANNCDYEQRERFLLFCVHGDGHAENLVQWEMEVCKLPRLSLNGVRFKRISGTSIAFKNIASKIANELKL

[8] = biological target: T2, TBK1 (NLuc-TBK1) (Homo sapiens, UniProt Q9UHD2); test: NanoBRET cellular target engagement assay; type: cell-based; conditions: HEK293, 0.5 μM tracer K-5; n = 1 where no error, SEM n = 3
T2 sequence (Q9UHD2 1-729): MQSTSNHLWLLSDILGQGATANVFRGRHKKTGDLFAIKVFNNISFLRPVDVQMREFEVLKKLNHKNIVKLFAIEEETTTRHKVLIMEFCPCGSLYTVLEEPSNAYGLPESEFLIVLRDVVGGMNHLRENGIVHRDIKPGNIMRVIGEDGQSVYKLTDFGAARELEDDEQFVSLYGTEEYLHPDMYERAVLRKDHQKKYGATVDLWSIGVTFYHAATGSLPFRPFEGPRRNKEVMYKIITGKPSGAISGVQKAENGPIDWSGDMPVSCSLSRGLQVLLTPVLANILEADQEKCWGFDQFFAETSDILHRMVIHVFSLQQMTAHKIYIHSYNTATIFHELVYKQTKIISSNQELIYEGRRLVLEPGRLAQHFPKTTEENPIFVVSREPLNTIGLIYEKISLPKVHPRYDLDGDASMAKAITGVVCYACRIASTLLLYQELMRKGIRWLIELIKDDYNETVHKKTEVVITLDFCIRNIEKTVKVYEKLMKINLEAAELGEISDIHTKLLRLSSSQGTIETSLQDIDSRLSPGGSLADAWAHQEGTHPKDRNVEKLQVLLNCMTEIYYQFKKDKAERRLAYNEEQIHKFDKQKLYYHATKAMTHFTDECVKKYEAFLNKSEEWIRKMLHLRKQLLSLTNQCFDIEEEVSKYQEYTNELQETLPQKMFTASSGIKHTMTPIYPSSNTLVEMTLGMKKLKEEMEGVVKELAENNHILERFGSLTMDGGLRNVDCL
How it was run: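 HEK293 cells were grown in DMEM with 10% FBS at 37 °C under 5% CO2, passaged every 72 h with trypsin and kept below confluency. Cells expressed NanoLuc fusions (DRAK1-NLuc or NLuc-TBK1). Dose–response was run per the manufacturer's protocol, with 0.5 μM tracer K-9 for DRAK1 and 0.5 μM tracer K-5 for TBK1. SEM was reported where assays were repeated.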

[9] = biological target: T3, DRAK1 (DRAK1-NLuc) (Homo sapiens, UniProt Q9UEE5); test: NanoBRET cellular target engagement assay; type: cell-based; conditions: HEK293, 0.5 μM tracer K-9; n = 1 where no error, SEM n = 3
T3 sequence (Q9UEE5 1-414): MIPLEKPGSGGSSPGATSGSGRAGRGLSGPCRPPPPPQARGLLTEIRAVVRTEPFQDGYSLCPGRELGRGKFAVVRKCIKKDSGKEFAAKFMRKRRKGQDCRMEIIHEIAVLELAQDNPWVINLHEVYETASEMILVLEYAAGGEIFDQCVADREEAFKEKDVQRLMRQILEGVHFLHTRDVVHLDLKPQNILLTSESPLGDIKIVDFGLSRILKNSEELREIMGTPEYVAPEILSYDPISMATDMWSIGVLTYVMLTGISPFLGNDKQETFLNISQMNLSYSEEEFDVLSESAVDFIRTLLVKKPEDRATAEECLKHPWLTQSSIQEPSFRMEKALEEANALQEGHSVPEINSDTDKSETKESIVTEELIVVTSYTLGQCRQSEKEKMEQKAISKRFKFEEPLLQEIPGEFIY

[10] = biological target: T4, NUAK1 (Homo sapiens, UniProt O60285); test: NanoBRET assay follow-up; type: cell-based
T4 sequence (O60285 1-661): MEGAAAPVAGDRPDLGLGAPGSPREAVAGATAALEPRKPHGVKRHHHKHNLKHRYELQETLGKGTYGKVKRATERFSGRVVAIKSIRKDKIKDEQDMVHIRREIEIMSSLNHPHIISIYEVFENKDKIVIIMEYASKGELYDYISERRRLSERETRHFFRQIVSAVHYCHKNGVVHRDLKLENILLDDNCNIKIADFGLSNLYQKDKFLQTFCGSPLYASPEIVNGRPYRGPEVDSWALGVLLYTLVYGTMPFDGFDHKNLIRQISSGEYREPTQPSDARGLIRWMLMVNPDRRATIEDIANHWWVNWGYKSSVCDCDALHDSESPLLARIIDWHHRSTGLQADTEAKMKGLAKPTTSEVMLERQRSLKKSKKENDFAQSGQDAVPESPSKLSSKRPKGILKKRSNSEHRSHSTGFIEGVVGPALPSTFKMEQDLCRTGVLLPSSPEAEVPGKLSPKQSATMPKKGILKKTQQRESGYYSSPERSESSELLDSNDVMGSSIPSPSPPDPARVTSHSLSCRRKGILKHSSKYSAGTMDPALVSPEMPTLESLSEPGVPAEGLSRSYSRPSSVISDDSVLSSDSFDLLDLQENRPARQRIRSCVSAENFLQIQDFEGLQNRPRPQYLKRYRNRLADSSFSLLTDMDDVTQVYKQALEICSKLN

[11] = biological target: T4, NUAK1; test: Eurofins kinase enzymatic radiometric assay; type: biochemical; conditions: enzymatic IC50 values
How it was run: (§1)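 Both kinases of each pair (NUAK1/NUAK2; TBK1/IKKε) were tested in radiometric assays with ATP at Km. Test compounds were run as 9-point dose–response curves in duplicate. IC50 values for the two kinases were then compared as a fold difference.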

[12] = biological target: T5, TBK1 (Homo sapiens, UniProt Q9UHD2); test: Eurofins kinase enzymatic radiometric assay; type: biochemical; conditions: enzymatic IC50 values
T5 sequence (Q9UHD2 1-729): T2 sequence (Q9UHD2 1-729)
How it was run: as §1

Sequence of TYK2 (P29597 whole entry): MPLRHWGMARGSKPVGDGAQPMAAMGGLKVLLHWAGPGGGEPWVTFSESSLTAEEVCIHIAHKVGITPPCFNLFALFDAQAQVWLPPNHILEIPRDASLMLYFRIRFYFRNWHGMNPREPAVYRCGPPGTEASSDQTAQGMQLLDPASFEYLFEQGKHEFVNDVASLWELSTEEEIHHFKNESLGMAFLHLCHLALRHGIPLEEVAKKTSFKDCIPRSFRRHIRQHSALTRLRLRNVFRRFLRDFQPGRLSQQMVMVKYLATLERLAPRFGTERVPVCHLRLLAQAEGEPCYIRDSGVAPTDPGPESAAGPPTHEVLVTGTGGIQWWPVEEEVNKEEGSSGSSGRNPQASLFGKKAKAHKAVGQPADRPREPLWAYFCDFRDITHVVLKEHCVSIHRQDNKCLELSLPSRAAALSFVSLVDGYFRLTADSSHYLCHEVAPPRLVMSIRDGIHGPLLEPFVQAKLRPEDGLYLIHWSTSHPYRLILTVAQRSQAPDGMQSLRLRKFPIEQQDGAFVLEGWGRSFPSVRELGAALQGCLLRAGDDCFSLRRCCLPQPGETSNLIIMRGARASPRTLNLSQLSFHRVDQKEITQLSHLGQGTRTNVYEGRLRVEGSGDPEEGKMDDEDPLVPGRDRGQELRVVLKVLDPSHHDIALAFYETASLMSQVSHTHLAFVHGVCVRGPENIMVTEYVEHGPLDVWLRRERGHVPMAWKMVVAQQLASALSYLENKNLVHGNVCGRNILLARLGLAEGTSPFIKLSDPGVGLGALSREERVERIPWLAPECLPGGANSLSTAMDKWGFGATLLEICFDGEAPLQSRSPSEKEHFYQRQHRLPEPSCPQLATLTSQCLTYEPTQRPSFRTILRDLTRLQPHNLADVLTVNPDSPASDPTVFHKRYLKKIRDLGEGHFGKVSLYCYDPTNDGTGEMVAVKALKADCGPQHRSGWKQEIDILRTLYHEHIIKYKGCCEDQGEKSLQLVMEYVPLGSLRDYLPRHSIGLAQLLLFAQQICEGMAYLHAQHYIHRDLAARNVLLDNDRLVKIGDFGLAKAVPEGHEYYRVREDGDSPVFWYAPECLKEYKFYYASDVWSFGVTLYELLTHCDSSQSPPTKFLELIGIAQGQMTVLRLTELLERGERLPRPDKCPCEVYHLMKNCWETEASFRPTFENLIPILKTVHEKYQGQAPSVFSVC

Structure (SMILES) | no. kinases ≤ 10 PoC in enzyme panel [3] | Pe (permeability coefficient, PAMPA) [4] | no. kinases with PoC < 10 [1] | S10 (1 μM) [1] | also measured
O=C(NCCCNc1nc(Nc2cccc(NC(=O)N3CCCC3)c2)ncc1I)c1cccs1 [BX-795, reference compound] | 16 |  |  |  | IC50 [7]: 515 nM; IC50 [10]: 187 nM; fold loss in potency, enzymatic to NanoBRET, NUAK1 ([10]; published enzymatic IC50 vs NanoBRET IC50): ~34 fold
Brc1cnc(Nc2cccc(CN3CCOCC3)c2)nc1NCCc1c[nH]cn1 [Compound 9, N^4-(2-(1H-Imidazol-4-yl)ethyl)-5-bromo-N^2-(3-(morpholinomethyl)phenyl)pyrimidine-2,4-diamine] | 13 | low permeability | 94 | 0.233 | MARK4 NanoBRET IC50 [6]: submicromolar; MARK3 NanoBRET IC50 [7]: submicromolar; DRAK1 NanoBRET IC50 [9]: submicromolar
NS(=O)(=O)c1ccc(CNc2nc(Nc3cccc(NC(=O)N4CCCC4)c3)ncc2Br)cc1 [Compound 13, N-(3-((5-Bromo-4-((4-sulfamoylbenzyl)amino)pyrimidin-2-yl)amino)phenyl)pyrrolidine-1-carboxamide] | 4 | below the limit of quantitation |  | 0.03 | fold difference between NUAK1 and NUAK2 [11]: ~3 fold
Cc1nn(CC(F)(F)F)cc1Nc1ncc(C2CC2)c(NCc2ccc(S(N)(=O)=O)cc2)n1 [Compound 5, 4-(((5-Cyclopropyl-2-((3-methyl-1-(2,2,2-trifluoroethyl)-1H-pyrazol-4-yl)amino)pyrimidin-4-yl)amino)methyl)benzenesulfonamide] | 1 | below the limit of quantitation | 2 | 0.005 | fold difference in potency for TBK1 and IKKε [12]: 8 fold

Second part, led by results:

no. kinases ≤ 10 PoC in enzyme panel [3] | Pe (permeability coefficient, PAMPA) [4] | Structure (SMILES) | no. kinases with PoC < 10 [1] | S10 (1 μM) [1] | also measured
0 | below the limit of quantitation | NS(=O)(=O)c1ccc(CNc2ccnc(Nc3cccc(NC(=O)N4CCCC4)c3)n2)cc1 [Compound 16, N-(3-((4-((4-Sulfamoylbenzyl)amino)pyrimidin-2-yl)amino)phenyl)pyrrolidine-1-carboxamide] | 1 |  | TYK2 NanoBRET IC50 [2]: did not have any activity
0 | low permeability | Cc1nn(CC(F)(F)F)cc1Nc1nccc(NCCc2cnc[nH]2)n1 [Compound 15, N^4-(2-(1H-Imidazol-5-yl)ethyl)-N^2-(3-methyl-1-(2,2,2-trifluoroethyl)-1H-pyrazol-4-yl)pyrimidine-2,4-diamine] | 0 |  | fold loss in potency, enzymatic versus NanoBRET, MYLK2 [5]: < 10 fold; MYLK2 NanoBRET IC50 ([5]; singlicate (n = 1) dose–response): single digit micromolar activity
16 |  | O=C(NCCCNc1nc(Nc2cccc(NC(=O)N3CCCC3)c2)ncc1Br)C1CCC1 [Compound 18, N-(3-((5-Bromo-4-((3-(cyclobutanecarboxamido)propyl)amino)pyrimidin-2-yl)amino)phenyl)pyrrolidine-1-carboxamide] | 90 | 0.223 | MARK4 NanoBRET IC50 [6]: submicromolar; MARK3 NanoBRET IC50 [7]: submicromolar; TBK1 NanoBRET IC50 [8]: submicromolar; DRAK1 NanoBRET IC50 [9]: submicromolar
0 |  | NS(=O)(=O)c1ccc(CNc2ccnc(Nc3cccc(CN4CCOCC4)c3)n2)cc1 [Compound 19, 4-(((2-((3-(Morpholinomethyl)phenyl)amino)pyrimidin-4-yl)amino)methyl)benzenesulfonamide] | 3 | 0.007 | TYK2 NanoBRET IC50 [2]: did not have any activity

— article PMC8802302 (Journal of Medicinal Chemistry, 2021)
